A selection: hits, their analogues and other compounds. The true share with any hit is near 3.1%.
INS-1E GSIS act: GLuc luminescence reporter in INS-1E cells, primary screen for activators of glucose-dependent secretion of insulin; INS-1E GLuc reporter insulin secretion, 2-3 h; activation, % at 16.6 µM; 370,000 compounds, 0.61% hits;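 active = lowest replicate activation of at least 40%, so every replicate reaches that level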;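 also: 0% = median of neutral control wells and 100% = median of IBMX positive control wells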
F508del corr: correctors of CFTR F508del function in bronchial epithelial cells | 350,000 compounds, 0.36% hits | CFBE cells, YFP halide quenching; stimulated with forskolin plus potentiator P3; % fluorescence drop versus neutral controls | activity (quench increase), % at 7.58 µM;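 active = mean added fluorescence quench of at least 8% versus neutral control, with both replicates also reaching 8%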;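 also: cells transiently co-express mutant CFTR-F508del with the halide-sensitive YFP; corrector assay measuring rescue of mutant channel to the surface after 24 h compound exposure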
HIV Env fusion: inhibitors of HIV Env-mediated cell fusion | HeLa-JRFL Env/CEM21 cell fusion, luciferase | inhibition, % at 12.3 µM | 360,000 compounds, 1.1% hits | AID 651610;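 active = mean replicate inhibition score of at least 50 and every replicate individually at or above 50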;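 also: 0% = plate neutral controls and 100% = maraviroc near 300 nM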
rRNA inh HTS: selective bacterial rRNA inhibition in E. coli; E. coli WT GFP vs humanized-ribosome RFP mutants, fluorescence, 24 h; hits give low values; DMSO median 0, no signal -100; GFP signal change (wild-type ribosome), % (no concentration beside the values); 350,000 compounds, 1.6% hits; AID 720706;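 active = significant combined selectivity score with lowered wild-type GFP, culture density cut under 30%, mutant RFP and density less affected; inactive = any of these conditions unmet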
Cneo AK release: Cryptococcus neoformans lysis via adenylate kinase release; 360,000 compounds, 0.2% hits; lysis activity, % at 15 µM; AID 651654; C. neoformans lysis, adenylate kinase release luminescence, 4 h; normalised: neutral wells 0, clomiphene wells 100;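 active = mean lysis activity across replicates of at least 80%, whatever share of replicates individually reach that level; inactive = mean lysis activity below 80%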
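Material – Cryptococcus neoformans yeast cells · Quantity – 5 × 10^6 yeast cells/mL · Buffer or medium – YPD medium · Compound – single dose · Timing – 4 h static compound exposure, 37 °C, read 1 h post-reagent · Signal – adenylate kinase release luminescence · Read-out basis – lysis from increased AK signal · Benchmarks – Clomiphene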
miR-122 sensor: inhibitors of miR-122 in Huh7 cells. activation (reporter increase), % at 12.5 µM. Huh7 miR-122 Renilla luciferase sensor, 48 h; neutral wells = 0, positive control = 100. 340,000 compounds, 0.3% hits;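 active = mean replicate activation score at least 90 and every replicate individually at or above 90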;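 also: higher luciferase means less miR-122 activity so hits act as miR-122 inhibitors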
An asterisk follows results filed as active; [ ] = another dose, or the depositor's remark.

CC(C)NC(=O)Nc1ccc2c(c1)CC(=O)N([C@H](C)CO)C[C@H](C)[C@@H](CN(C)S(=O)(=O)c1cn(C)cn1)O2 was read as INS-1E GSIS act 9.6, F508del corr -2.6, HIV Env fusion 16.1[16.7 µM], rRNA inh HTS 6.1, Cneo AK release -2.7 and miR-122 sensor 15.7[16.7 µM].
COc1ccc2c3c([nH]c2c1)[C@H](CO)N(C(=O)Nc1cccc(F)c1)CC31CCN(S(=O)(=O)c2cccc(C)c2)CC1 was read as INS-1E GSIS act 0.3, F508del corr 2.2 and rRNA inh HTS -5.8.
Screening CC1CN(C(=O)c2cc(S(=O)(=O)N3CCCC3)ccc2Cl)CC(C)O1 (centres undefined) returned INS-1E GSIS act 11.8, F508del corr 0.1, HIV Env fusion 2.3, rRNA inh HTS 8.7 and Cneo AK release -7.3.
`Cc1ccc(-n2nc(C)c3c(C)c(CCC(=O)O)c(C)nc32)cc1` gave INS-1E GSIS act 5.7, F508del corr -1.3, HIV Env fusion -0.7, rRNA inh HTS -7.7 and Cneo AK release 0.9.
O=c1ccc2c(-c3ccccc3)c3ccc(O)cc3oc-2c1 was read as INS-1E GSIS act 9.3, F508del corr 57.8*, HIV Env fusion 16.1, rRNA inh HTS 50.4, Cneo AK release -0.7 and miR-122 sensor -11.4.
For O=C(CCC(=O)c1ccc(F)cc1)Nc1cccc(C(F)(F)F)c1 the results were INS-1E GSIS act -2.9, F508del corr -2.7, HIV Env fusion -31.9, rRNA inh HTS -4.0 and miR-122 sensor -7.7.
Screening CCN(CC)c1ccc(C(=C2C=CC(=[N+](CC)CC)C=C2)c2ccccc2)cc1 returned INS-1E GSIS act 13.7, F508del corr -9.5, HIV Env fusion 80.6* and rRNA inh HTS -55.7*.
For Cc1ccc(S(=O)(=O)N(CC(=O)NCc2ccco2)C2CCCCC2)cc1 the results were INS-1E GSIS act -6.8, F508del corr 2.5, rRNA inh HTS -28.1*, Cneo AK release 0.6 and miR-122 sensor 5.8.
`COc1ccccc1NC(=O)CNC(=O)c1ccccc1` gave Cneo AK release -0.3 and miR-122 sensor 3.8.
`CCc1cc2c3c([nH]c2cc1S(=O)(=O)N1CCC2(CC1)OCCO2)CCCC3=O` gave INS-1E GSIS act -16.4, F508del corr -2.8, HIV Env fusion 2.0, rRNA inh HTS -26.1*, Cneo AK release 6.9 and miR-122 sensor -0.4.
CCC(=O)N=c1sc2cc([N+](=O)[O-])ccc2n1CCOC was read as INS-1E GSIS act 5.8.
Screening COc1ccc(-c2cccc(-c3cc(=O)oc4cc(OC)cc(OC)c34)c2)cc1 returned INS-1E GSIS act -14.0, F508del corr 2.6, HIV Env fusion -29.0, rRNA inh HTS 10.3, Cneo AK release 3.7 and miR-122 sensor 104.1*.
CCCCOc1ccc(C2=NNC(=O)CC2)cc1 was read as INS-1E GSIS act 45.5*, HIV Env fusion -3.6 and rRNA inh HTS 0.8.
Screening CN(C)c1ncnc2c1ncn2C1OC(CO)C(O)C1O (centres undefined) returned Cneo AK release 0.6 and miR-122 sensor -31.0.
C[C@@H]1CN([C@H](C)CO)S(=O)(=O)c2ccc(-c3cncnc3)cc2O[C@H]1CN(C)C(=O)C1CCC1 was read as INS-1E GSIS act 5.8, F508del corr 0.3, HIV Env fusion -9.8[16.7 µM], rRNA inh HTS 3.4, Cneo AK release -0.8 and miR-122 sensor 20.7[16.7 µM].
CC(=O)N[C@H]1C[C@@H]2O[C@H](CO)CC[C@@H]2O[C@@H]1CCc1ccc(C#CC2(O)CCCC2)cc1 was read as F508del corr 1.0.
For COc1ccccc1-c1ccc(OCCCN2CCC(C(O)(c3ccccc3)c3ccccc3)CC2)cc1 the results were F508del corr 2.6, HIV Env fusion 97.4* and rRNA inh HTS -52.4.
For COc1ccc(CCN2C(=S)NC3CC2(C)Oc2ccc([N+](=O)[O-])cc23)cc1OC (centres undefined) the results were HIV Env fusion 58.6*, Cneo AK release -0.6 and miR-122 sensor -2.4.
COc1ccc(NC(=O)CN(C)C(=O)CSc2ccc3c(c2)OCCO3)cc1 was read as INS-1E GSIS act -6.6, F508del corr 2.1, HIV Env fusion 4.2, rRNA inh HTS 4.3 and Cneo AK release 1.1.
O=C(CCNC(=O)c1ccccc1)N=Nc1c(O)[nH]c2ccccc12 was read as INS-1E GSIS act 5.7, F508del corr -1.4, HIV Env fusion -64.7 and rRNA inh HTS 5.3.
For CNC[C@@H]1Oc2c(NS(=O)(=O)c3cccs3)cccc2C(=O)N([C@H](C)CO)C[C@@H]1C the results were INS-1E GSIS act 7.5, F508del corr 1.9, rRNA inh HTS 2.7, Cneo AK release 6.9 and miR-122 sensor -10.1[16.7 µM].
`Oc1ccc(N=Nc2ccc3c(c2)OCCO3)c(O)c1` gave INS-1E GSIS act -35.7, F508del corr 0.7, HIV Env fusion -106.2, rRNA inh HTS -38.0*, Cneo AK release -0.1 and miR-122 sensor -5.7.
`Cc1cc(-c2ccccc2)nc2cc(C(N)=O)nn12` gave Cneo AK release 4.5 and miR-122 sensor -3.5.
CCC(=O)N(C)C[C@@H]1Oc2cc(C#CC(C)(C)O)ccc2S(=O)(=O)N([C@@H](C)CO)C[C@H]1C was read as INS-1E GSIS act 12.4, F508del corr -0.6, HIV Env fusion -11.8[16.7 µM], rRNA inh HTS 3.5, Cneo AK release 93.3* and miR-122 sensor -3.5[16.7 µM].
`Cc1cc(Cl)ccc1NC(=S)NCc1ccc(F)cc1` gave INS-1E GSIS act -24.2, F508del corr 2.4, HIV Env fusion 11.8, rRNA inh HTS -3.0, Cneo AK release 92.8* and miR-122 sensor 29.4.
Screening CC(=O)Nc1ccccc1OCCOc1ccc(Br)cc1 returned INS-1E GSIS act 4.4, F508del corr -4.0, HIV Env fusion 4.9 and rRNA inh HTS -25.4.
Cc1nc(N)c(C#N)c(-c2cccnc2)c1-c1ccccc1 was read as INS-1E GSIS act 41.4*, F508del corr -1.3, HIV Env fusion 14.7, rRNA inh HTS 17.5, Cneo AK release -2.9 and miR-122 sensor -1.1.
Screening Cc1nn2c(SCC(=O)c3cccs3)cc(C(C)(C)C)nc2c1-c1ccccc1 returned INS-1E GSIS act 12.3, HIV Env fusion -8.1 and rRNA inh HTS -29.7*.
For COc1ccccc1C(C)NS(=O)(=O)c1ccc(Cl)nc1 (centres undefined) the results were INS-1E GSIS act 44.1*, F508del corr -1.8, rRNA inh HTS -1.5 and Cneo AK release -0.6.

Bioassay records: PubChem, Broad Institute
